Bioassay records from PubChem.
This is a sample that favours compounds with a hit; in the whole collection about 1.9% have one here.
PP5 inh: inhibitors of human protein phosphatase 5 (PP5) | purified PP5c, OMFP substrate fluorescence | inhibition, % at 6.7 µM | 320,000 compounds, 0.18% hits | AID 1987;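 active = inhibition above the campaign's mean inhibition across all tested compounds plus 3 SD, cut at about 9.5% in these data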
STEP inh: inhibitors of human striatal-enriched phosphatase STEP | recombinant STEP, OMFP fluorogenic substrate, fluorescence | 360,000 compounds, 0.25% hits | AID 588621 | inhibition, % at 20 µM | P54829;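 active = inhibition at 20 µM, scaled per plate between control wells, above about 37%, limit read from the data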
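Material: STEP (striatal-enriched tyrosine phosphatase) enzyme, cell-free; Compound dosing: 20 µM single dose in 1% DMSO; Technique: fluorescence read at 480 nm ex / 540 nm em; Times: reaction 20 min, ambient temperature; Medium: 50 mM Bis-Tris pH 6.0 with 2.5 mM DTT and 0.005% Tween 20; Also added: OMFP at 25 µM.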
LMPTP block: blocks human LMPTP phosphatase; P24666; recombinant LMPTP-A, OMFP fluorogenic substrate, fluorescence intensity; inhibition, % at 20 µM; 360,000 compounds, 0.22% hits;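 active = compounds that cut the enzyme signal by at least half of the control window in the single-dose screen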
Target sequence (P24666 whole entry, looked up): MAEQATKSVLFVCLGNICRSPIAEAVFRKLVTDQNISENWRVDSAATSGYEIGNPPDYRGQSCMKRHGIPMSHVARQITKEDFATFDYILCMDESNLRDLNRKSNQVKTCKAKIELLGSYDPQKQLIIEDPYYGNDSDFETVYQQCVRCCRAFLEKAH
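Test system – LMPTP-A enzyme · Amount – LMPTP-A at 0.625 nM final in the reaction · Buffer or medium – Bis-Tris pH 6.0, DTT, detergent · Reagent – OMFP 400 µM · Doses – single 20 µM dose · Schedule – reaction 50 min, room temperature, dark · Detection – fluorescence intensity of OMFP turnover product · Evaluation – percent inhibition versus substrate-only and uninhibited controls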
PP1 counter: blocks human PP1-alpha phosphatase, a PP5 counter-screen | purified PP1alpha, OMFP fluorescence | inhibition, % at 6.7 µM | 320,000 compounds, 0.9% hits;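 active = inhibition above the mean inhibition of all tested compounds plus 3 SD, computed separately for each screening campaign, cut at about 15% in these data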
Target sequence (P62136 whole entry, looked up): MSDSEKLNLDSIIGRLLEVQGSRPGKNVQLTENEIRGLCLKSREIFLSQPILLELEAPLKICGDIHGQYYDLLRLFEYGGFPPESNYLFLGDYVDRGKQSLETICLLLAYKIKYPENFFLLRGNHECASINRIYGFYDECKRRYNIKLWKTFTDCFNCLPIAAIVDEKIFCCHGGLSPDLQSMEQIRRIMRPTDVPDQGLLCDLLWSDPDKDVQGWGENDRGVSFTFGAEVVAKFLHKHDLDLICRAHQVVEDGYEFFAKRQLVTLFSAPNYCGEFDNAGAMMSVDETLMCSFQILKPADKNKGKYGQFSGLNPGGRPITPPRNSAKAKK
Scp1 inh: blocks human Scp-1 phosphatase activity; Q9GZU7; 340,000 compounds, 0.88% hits; Recombinant Scp1, phosphopeptide, malachite green phosphate absorbance; AID 493091; inhibition, % at 20 µM;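 active = inhibition above about 50% at 20 µM, limit read from the data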
Target sequence (Q9GZU7 76-261 limits assumed): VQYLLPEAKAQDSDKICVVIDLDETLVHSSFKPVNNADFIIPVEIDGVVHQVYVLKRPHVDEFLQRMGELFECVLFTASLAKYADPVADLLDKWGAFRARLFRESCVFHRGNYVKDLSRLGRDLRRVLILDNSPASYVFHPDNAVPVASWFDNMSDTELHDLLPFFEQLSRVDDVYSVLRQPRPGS
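Times: enzyme reaction 45 min at room temperature, colour 5 min, stabilisation 30 min. Material: SCP-1 catalytic fragment, aa 76-261. Medium: Acidic Tris acetate buffer with magnesium and detergent. Signal: colorimetric free-phosphate detection, absorbance 630 nm. Read-out basis: % inhibition of SCP-1 phosphate liberation. Reagent: Phosphorylated 17-residue peptide substrate.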
Of the large screens only hits and unclear results are named; the others gave an inactive call.

Cc1cccc(C)c1-n1nnnc1C(c1ccnc2ccccc12)N1CCN(CCN(C)C)CC1 (stereo not drawn)	none (no result: PP5 inh, STEP inh, PP1 counter, Scp1 inh)
O=c1c2c3nc4ccccc4nc3n(/N=C/c3ccco3)c2ncn1CCC1=CCCCC1	Scp1 inh 88
CCOC(=O)c1cc(C#N)c(Oc2ccc(F)cc2)nc1-c1ccccc1	none
Cc1ccccc1N(CC(=O)NC1CCCCC1)C(=O)CCC(=O)Nc1nccs1	PP1 counter 17.2
CCOC(=O)c1c(CN(C)C)n(C)c2c(O)c(N=NC(N)=O)c3ccc(Br)cc3c12	PP1 counter 17
Cc1ccc(NC(=O)Nc2ccc3c(c2)OCO3)c(Br)c1	PP1 counter 17
COc1cc(/C=N/O)ccc1OCc1ccc(Cl)cc1	none (no result: STEP inh, LMPTP block, Scp1 inh)
NS(=O)(=O)c1ccc(N/N=C/c2ccc(O)cc2O)c([N+](=O)[O-])c1	none
CN(C)c1ccc(C(=O)c2ccccc2C(=O)O)c(O)c1	none
CCN(CCO)c1ncnc2onc(-c3ccc(F)cc3)c12	none
COc1ccc(CCNC2CC(C)N(C)CC2C)cc1OC (stereo not drawn)	none
Cc1cc(-c2csc(NC(=O)c3ccc(=O)n(C)n3)n2)c(C)n1CC1CCCO1 (stereo not drawn)	PP1 counter 16.0
Cc1ccc(-n2c(SCC(=O)Nc3ccc4c5c(cccc35)CC4)nc(O)cc2=O)cc1	PP1 counter 16
N#Cc1c(N)sc(=S)c2c1CCN(Cc1ccccc1)C2	PP1 counter 19.8 (no result: STEP inh, LMPTP block, Scp1 inh)
O=C(CSc1n[nH]c(-c2ccncc2)n1)Nc1ccc(Cl)cc1	none
Cc1sc2nc(CSCC(=O)Nc3ccc(OC(F)F)cc3)[nH]c(=O)c2c1C	none
CCS(=O)(=O)C1=NN2C(=N)/C(=C\c3ccc(OS(=O)(=O)c4ccccc4)c(OC)c3)C(=O)N=C2S1	none (no result: STEP inh, LMPTP block, Scp1 inh)
O=c1c2ccccc2sn1-c1ccccc1	Scp1 inh 65.4
CN(CCOC(=O)c1ccco1)Cc1ccccc1	none
C/C(=N\NC(=O)c1cc2ccccc2cc1O)c1ccccn1	none
O=C(COc1ccc2ccccc2c1)Nc1ccc(S(=O)(=O)N2CCCCCC2)cc1	PP1 counter 17
CC(=O)Nc1ccc(S(=O)(=O)Nc2nc3ccccc3nc2Nc2ccc(C(=O)O)c(O)c2)cc1	Scp1 inh 87.2 (no result: PP5 inh, PP1 counter)
CC(=O)c1ccc(OCCOc2ccc([N+](=O)[O-])cc2)cc1	none
FC(F)(F)c1ccc(CN2C[C@@H]3C(c4ccc(C(F)(F)F)cc4)C4(c5cccnc5)CC3(C4)[C@H]2c2ccccc2)cc1 (stereo partly drawn)	none
CCc1ccc(/C=C2/SC(=S)N(CCC(=O)Nc3ccc(C(=O)O)cc3)C2=O)cc1	LMPTP block 62.0 (no result: Scp1 inh)
c1ccc(Oc2nnc(-c3cccs3)c3ccccc23)cc1	PP1 counter 16.1
O=C1C(=O)c2c(ccc3ccccc23)-c2ccccc21	Scp1 inh 101 (no result: PP5 inh, PP1 counter)
CN(C)c1ccc(/C=N/NC(=O)c2nnn(-c3nonc3N)c2COc2ccc(F)cc2)cc1	LMPTP block 51.0
Cc1cc(C(=O)N/N=C/c2cc(Br)cc(Br)c2OC(=O)c2cccc(F)c2)n[nH]1	LMPTP block 65.4, Scp1 inh 86.8
Cc1ccc(C(=O)Nc2nnc(CC(=O)N/N=C/c3ccncc3)s2)cc1	PP1 counter 15.3
CC(C)[C@H](NC(=O)OCc1ccccc1)C(=O)OCC(=O)NCc1ccco1	Scp1 inh 58.8 (no result: PP5 inh, PP1 counter)
O=C(COc1ccc(Cl)cc1)Nc1ccc2oc(-c3ccncc3)nc2c1	none
O=C(O)c1cccc(-n2sc3ccccc3c2=O)c1	Scp1 inh 88.2
CN(C)S(=O)(=O)c1cccc(NC(=S)N/N=C/c2ccc(O)c(O)c2O)c1	LMPTP block 61 (no result: PP5 inh, PP1 counter)
COc1cc(/C=C2\CCCc3c2nc2ccccc2c3C(=O)O)cc(Br)c1O	none
Nc1c(C(=O)N/N=C/c2ccc(Cl)cc2)cnn1-c1ccccc1	none
CC(C)N1CCc2c(sc(NC(=O)c3ccc(S(=O)(=O)N4CCc5ccccc54)cc3)c2C(N)=O)C1	PP1 counter 17.2
O=c1oc2c(O)cccc2cc1-c1nc2ccccc2[nH]1	LMPTP block 66.5 (no result: PP5 inh, PP1 counter)
O=C(Nc1ccccc1)C1Cc2c(-c3ccccc3Oc3ccccc3)ccnc2O1 (stereo not drawn)	none (no result: PP5 inh, PP1 counter, Scp1 inh)
CCCN(CCC)S(=O)(=O)c1ccc(C)cc1	none
Cc1cc(C)c2oc(C(=O)NCc3ccccc3)cc(=O)c2c1	none
C=C(C)C(=O)Nc1cccc(C2=NOC3(C2)C[C@@H](C(N)=O)N(C(=O)/C=C/C=C/C)C3)c1 (stereo partly drawn)	Scp1 inh 75
CCOC(=O)C1=C(C)N=c2sc(=Cc3ccc(OCC(=O)O)cc3)c(=O)n2C1c1ccc(SC)cc1 (stereo not drawn)	STEP inh 93.5, LMPTP block 65.0 (no result: PP5 inh, PP1 counter, Scp1 inh)
COc1cccc(C(=O)NNC(=O)C(=O)Nc2ccc(C)c(Cl)c2)c1	PP1 counter 16
CC(C)(C)c1ccc(Cn2nnc3c(=O)[nH]c(C4CCCN(C(=O)c5cccs5)C4)nc32)cc1 (stereo not drawn)	PP1 counter 15.6
Cc1ccc(C(=O)Nc2ccccc2C(=O)O)cc1S(=O)(=O)Nc1ccc(Br)cc1	PP1 counter 16.4
Cc1ccc(C)c(N=Nc2ccc(O)c3ncccc23)c1	none
C=C(C)COc1ccc2c(C)c(CC(=O)OC)c(=O)oc2c1C	none
CCOC(=O)CCC(=O)N1CCNC(=O)C1	none
CC1CC(c2ccccc2)n2nc(NC(=O)CCc3ccccc3)nc2N1 (stereo not drawn)	PP1 counter 18
N#CC(C#N)=C(N)/C(C#N)=C/c1cc(O)c(O)c(O)c1	LMPTP block 51
CCCCCCCCCCCCCCCC(O)C[N+](C)(C)CCO (stereo not drawn)	Scp1 inh 81.8 (no result: PP5 inh, PP1 counter)
CC(=O)Oc1ccc(C(=O)Nc2cccc(C(=O)c3cccc(NC(=O)c4ccc(OC(C)=O)cc4)c3)c2)cc1	PP1 counter 15.4
Cc1ccc(N=C2NC(=O)/C(=C\c3cccs3)S2)cc1C	none
CCOC(=O)C(NC(=O)c1cccnc1)(Nc1cccc(C)n1)C(F)(F)F (stereo not drawn)	none
O=C1N/C(=N/S(=O)(=O)c2ccccc2)S/C1=C/c1cccnc1	none
C=CCn1c(SCC(=O)Nc2ccc(-c3nc4ccc(C)cc4s3)cc2)nnc1-c1ccccc1	Scp1 inh 61
Cc1ccccc1NC(=O)CN1C(=O)S/C(=C\c2ccc(-c3cccc(C(=O)O)c3C)o2)C1=O	none
CC1CCN(S(=O)(=O)Cc2ccccc2Cl)CC1	none
